Assay results taken from ChEMBL document CHEMBL3098086, “Synthesis and biological evaluation of α-triazolyl chalcones as a new type of potential antimicrobial agents and their interaction with calf thymus DNA and human serum albumin” (Eur J Med Chem, 2014).
Values after ≈ are worked out from the molar mass of the structure shown. Active and inactive are the calls of the source. The rule behind the calls is not given here.

Tests used:
Candida albicans = assay: Antifungal activity against Candida albicans ATCC 76615 after 24 hrs by micro broth dilution method; type: functional; settings: ATCC 76615, 24 h
How it was run: (§1)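 Fungi: C. albicans ATCC 76615 and C. mycoderma ATCC 96918. MICs by two-fold broth microdilution in 96-well plates per NCCLS. Fluconazole served as positive control.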

Pseudomonas aeruginosa = assay: Antibacterial activity against Pseudomonas aeruginosa ATCC 27853 after 24 hrs by twofold serial dilution method; type: functional; settings: ATCC 27853, 24 h
How it was run: (§2)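 Bacterial strains: S. aureus ATCC 25923, B. subtilis ATCC 21216, M. luteus ATCC 4698, E. coli JM109, P. aeruginosa ATCC 27853, B. proteus ATCC 13315. MICs by two-fold broth microdilution in 96-well plates per NCCLS. Chloromycin and Norfloxacin served as positive controls.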

Micrococcus luteus = assay: Antibacterial activity against Micrococcus luteus ATCC 4698 after 24 hrs by twofold serial dilution method; type: functional; settings: ATCC 4698, 24 h; how it was run: as §2
Candida = assay: Antifungal activity against Candida mycoderma ATCC 96918 after 24 hrs by micro broth dilution method; type: functional; settings: ATCC 96918, 24 h; how it was run: as §1
Staphylococcus aureus [1] = assay: Antibacterial activity against Staphylococcus aureus ATCC 25923 after 24 hrs by twofold serial dilution method; type: functional; settings: ATCC 25923, 24 h; how it was run: as §2
Bacillus subtilis = assay: Antibacterial activity against Bacillus subtilis ATCC 21216 after 24 hrs by twofold serial dilution method; type: functional; settings: ATCC 21216, 24 h; how it was run: as §2
Bacillus = assay: Antibacterial activity against Bacillus proteus ATCC 13315 after 24 hrs by twofold serial dilution method; type: functional; settings: ATCC 13315, 24 h; how it was run: as §2
Escherichia coli = assay: Antibacterial activity against Escherichia coli JM109 after 24 hrs by twofold serial dilution method; type: functional; settings: JM109, 24 h; how it was run: as §2
Salmonella typhi = assay: Antibacterial activity against Bacillus typhi after 24 hrs by twofold serial dilution method; type: functional, Salmonella enterica subsp. enterica serovar Typhi; settings: Salmonella enterica
How it was run: (§3)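 Two-fold broth microdilution per NCCLS recommendations. The MIC was read as the minimum inhibitory concentration. Chloromycin and Norfloxacin served as positive controls. Strains were Bacillus typhi (Gram-negative panel) and methicillin-resistant S. aureus N315.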

Staphylococcus aureus [2] = assay: Antibacterial activity against methicillin-resistant staphylococcus aureus N315 after 24 hrs by twofold serial dilution method; type: functional; settings: N315, 24 h; how it was run: as §3
DNA [3] = assay: Displacement of neutral red from calf thymus DNA by UV-vis absorption spectra analysis; type: nucleic-acid assay; settings: Bos taurus
Albumin [4] = target: T1, Albumin (Homo sapiens, UniProt P02768); assay: Binding affinity to human serum albumin at pH 7.4 at 310 K by fluorescence quenching analysis; type: ADME; settings: isolated protein
T1 sequence (P02768 whole entry): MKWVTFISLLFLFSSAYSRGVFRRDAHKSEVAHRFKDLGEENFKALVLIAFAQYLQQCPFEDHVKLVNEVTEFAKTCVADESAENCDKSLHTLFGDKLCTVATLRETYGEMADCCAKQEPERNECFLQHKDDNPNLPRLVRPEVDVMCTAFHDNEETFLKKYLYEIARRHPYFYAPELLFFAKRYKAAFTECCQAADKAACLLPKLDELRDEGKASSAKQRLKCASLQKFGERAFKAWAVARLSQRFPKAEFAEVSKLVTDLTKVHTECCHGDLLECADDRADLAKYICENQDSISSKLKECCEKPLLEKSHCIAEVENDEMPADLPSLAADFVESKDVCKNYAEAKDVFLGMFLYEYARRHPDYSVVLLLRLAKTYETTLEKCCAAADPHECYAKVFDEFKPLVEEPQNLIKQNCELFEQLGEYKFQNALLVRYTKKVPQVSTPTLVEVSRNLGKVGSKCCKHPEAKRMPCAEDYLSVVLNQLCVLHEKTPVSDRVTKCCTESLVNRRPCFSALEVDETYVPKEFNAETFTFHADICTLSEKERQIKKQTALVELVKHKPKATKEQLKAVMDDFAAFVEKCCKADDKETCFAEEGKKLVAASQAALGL
How it was run: (§4)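 Intrinsic HSA Trp fluorescence was quenched by compound titration at pH 7.4 and at 286, 298 or 310 K. Excitation was 295 nm, emission scanned 300–450 nm, both slits 2.5 nm, 1.0 cm quartz cells. Data were fitted by Stern–Volmer analysis to give KSV. Kq was calculated assuming an HSA fluorescence lifetime of 6.4 × 10^-9 s.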

Albumin [5] = target: T1, Albumin; assay: Ratio of binding affinity to human serum albumin in presence of Cu2+ to binding affinity to human serum albumin absence of Cu2+; type: ADME; settings: isolated protein
Albumin [6] = target: T1, Albumin; assay: Ratio of binding affinity to human serum albumin in presence of Ni2+ to binding affinity to human serum albumin absence of Ni2+; type: ADME; settings: isolated protein
Albumin [7] = target: T1, Albumin; assay: Ratio of binding affinity to human serum albumin in presence of Ca2+ to binding affinity to human serum albumin absence of Ca2+; type: ADME; settings: isolated protein
Albumin [8] = target: T1, Albumin; assay: Ratio of binding affinity to human serum albumin in presence of Zn2+ to binding affinity to human serum albumin absence of Zn2+; type: ADME; settings: isolated protein
Albumin [9] = target: T1, Albumin; assay: Ratio of binding affinity to human serum albumin in presence of K+ to binding affinity to human serum albumin absence of K+; type: ADME; settings: isolated protein
DNA [10] = assay: Binding affinity to calf thymus DNA by UV-vis absorption spectra analysis; type: nucleic-acid assay; settings: Bos taurus
Albumin [11] = target: T1, Albumin; assay: Binding affinity to human serum albumin at pH 7.4 at 286 K by fluorescence quenching analysis; type: ADME; settings: isolated protein; how it was run: as §4
Albumin [12] = target: T1, Albumin; assay: Ratio of binding affinity to human serum albumin in presence of Fe3+ to binding affinity to human serum albumin absence of Fe3+; type: ADME; settings: isolated protein
Albumin [13] = target: T1, Albumin; assay: Ratio of binding affinity to human serum albumin in presence of Pb2+ to binding affinity to human serum albumin absence of Pb2+; type: ADME; settings: isolated protein
Albumin [14] = target: T1, Albumin; assay: Binding affinity to human serum albumin at pH 7.4 at 298 K by fluorescence quenching analysis; type: ADME; settings: isolated protein; how it was run: as §4
Albumin [15] = target: T1, Albumin; assay: Ratio of binding affinity to human serum albumin in presence of Mg2+ to binding affinity to human serum albumin absence of Mg2+; type: ADME; settings: isolated protein

SMILES | MIC (Candida albicans) [µg/mL] | MIC (Pseudomonas aeruginosa) [µg/mL] | MIC (Micrococcus luteus) [µg/mL] | MIC (Candida) [µg/mL] | MIC (Staphylococcus aureus [1]) [µg/mL] | MIC (Bacillus subtilis) [µg/mL] | MIC (Bacillus) [µg/mL] | MIC (Escherichia coli) [µg/mL] | MIC (Salmonella typhi) [µg/mL] | MIC (Staphylococcus aureus [2]) [µg/mL] | also measured
O=C(/C(=C/c1ccccc1)n1cncn1)c1ccc(N2CCCC2)cc1N1CCCC1 | 8 (≈ 19.3 µM) | 32 (≈ 77.4 µM) | 16 (≈ 38.7 µM) | 4 (≈ 9.67 µM) | 32 (≈ 77.4 µM) | 16 (≈ 38.7 µM) | 32 (≈ 77.4 µM) | 32 (≈ 77.4 µM) | 8 (≈ 19.3 µM) | 16 (≈ 38.7 µM) | 
O=C(/C(=C/c1ccc(Cl)cc1)n1cncn1)c1ccc(F)cc1F | 16 (≈ 46.3 µM) | 128 (≈ 370 µM) | 64 (≈ 185 µM) | 16 (≈ 46.3 µM) | 16 (≈ 46.3 µM) | 32 (≈ 92.6 µM) | 64 (≈ 185 µM) | 64 (≈ 185 µM) | 32 (≈ 92.6 µM) | 32 (≈ 92.6 µM) | 
CN(C)c1ccc(/C=C(/C(=O)c2ccc(F)cc2F)n2cncn2)cc1 | 16 (≈ 45.2 µM) | 256 (≈ 722 µM) | 64 (≈ 181 µM) | 64 (≈ 181 µM) | 64 (≈ 181 µM) | 64 (≈ 181 µM) | 64 (≈ 181 µM) | 128 (≈ 361 µM) | 64 (≈ 181 µM) | 32 (≈ 90.3 µM) | 
Cc1ccc(C(=O)/C(=C/c2ccccc2)n2cncn2)cc1C | 16 (≈ 52.7 µM) | 128 (≈ 422 µM) | 128 (≈ 422 µM) | 256 (≈ 844 µM) | 256 (≈ 844 µM) | 64 (≈ 211 µM) | 128 (≈ 422 µM) | 16 (≈ 52.7 µM) | 128 (≈ 422 µM) | 256 (≈ 844 µM) | 
Cc1ccc(/C=C(/C(=O)c2ccc(F)cc2F)n2cncn2)cc1 | 16 (≈ 49.2 µM) | 16 (≈ 49.2 µM) | 64 (≈ 197 µM) | 16 (≈ 49.2 µM) | 32 (≈ 98.4 µM) | 64 (≈ 197 µM) | 64 (≈ 197 µM) | 32 (≈ 98.4 µM) | 64 (≈ 197 µM) | 32 (≈ 98.4 µM) | 
O=C(N[C@H](CO)[C@H](O)c1ccc([N+](=O)[O-])cc1)C(Cl)Cl [CHLORAMPHENICOL] |  | 32 (≈ 99 µM) | 8 (≈ 24.8 µM) |  | 16 (≈ 49.5 µM) | 32 (≈ 99 µM) | 32 (≈ 99 µM) | 32 (≈ 99 µM) | 32 (≈ 99 µM) | 16 (≈ 49.5 µM) | 
COc1ccc(/C=C(/C(=O)c2ccc(F)cc2F)n2cncn2)cc1 | 16 (≈ 46.9 µM) | 16 (≈ 46.9 µM) | 16 (≈ 46.9 µM) | 32 (≈ 93.8 µM) | 8 (≈ 23.4 µM) | 8 (≈ 23.4 µM) | 8 (≈ 23.4 µM) | 16 (≈ 46.9 µM) | 32 (≈ 93.8 µM) | 4 (≈ 11.7 µM) | 
O=C(/C(=C/c1ccccc1)n1cncn1)c1ccc(F)cc1N1CCCC1 | 32 (≈ 88.3 µM) | 16 (≈ 44.1 µM) | 16 (≈ 44.1 µM) | 256 (≈ 706 µM) | 16 (≈ 44.1 µM) | 8 (≈ 22.1 µM) | 16 (≈ 44.1 µM) | 8 (≈ 22.1 µM) | 4 (≈ 11 µM) | 16 (≈ 44.1 µM) | 
Cc1ccc(C(=O)/C(=C/c2ccccc2)n2cncn2)c(C)c1 | 128 (≈ 422 µM) | 256 (≈ 844 µM) | 256 (≈ 844 µM) | 256 (≈ 844 µM) | 128 (≈ 422 µM) | 128 (≈ 422 µM) | 128 (≈ 422 µM) | 256 (≈ 844 µM) | 128 (≈ 422 µM) | 64 (≈ 211 µM) | 
CCn1cc(C(=O)O)c(=O)c2cc(F)c(N3CCNCC3)cc21 [NORFLOXACIN] |  | 16 (≈ 50.1 µM) | 2 (≈ 6.26 µM) |  | 0.5 (≈ 1.57 µM) | 1 (≈ 3.13 µM) | 8 (≈ 25.1 µM) | 16 (≈ 50.1 µM) | 4 (≈ 12.5 µM) | 8 (≈ 25.1 µM) | 
O=C(/C(=C/c1ccccc1)n1cncn1)c1ccc(N2CCCCC2)cc1N1CCCCC1 | 16 (≈ 36.2 µM) | 128 (≈ 290 µM) | 64 (≈ 145 µM) | 16 (≈ 36.2 µM) | 16 (≈ 36.2 µM) | 32 (≈ 72.5 µM) | 64 (≈ 145 µM) | 64 (≈ 145 µM) | 32 (≈ 72.5 µM) | 32 (≈ 72.5 µM) | 
O=C(/C(=C/c1ccc(Cl)cc1)n1cncn1)c1ccc(Cl)cc1 | 64 (≈ 186 µM) | 8 (≈ 23.2 µM) | 64 (≈ 186 µM) | 64 (≈ 186 µM) | 32 (≈ 93 µM) | 32 (≈ 93 µM) | 32 (≈ 93 µM) | 16 (≈ 46.5 µM) | 16 (≈ 46.5 µM) | 32 (≈ 93 µM) | 
O=C(/C(=C/c1ccccc1)n1cncn1)c1ccc(Cl)cc1 | 16 (≈ 51.7 µM) | 256 (≈ 826 µM) | 64 (≈ 207 µM) | 64 (≈ 207 µM) | 64 (≈ 207 µM) | 64 (≈ 207 µM) | 64 (≈ 207 µM) | 128 (≈ 413 µM) | 64 (≈ 207 µM) | 32 (≈ 103 µM) | 
O=C(/C(=C/c1ccccc1)n1cncn1)c1ccc(F)cc1N1CCCCC1 | 16 (≈ 42.5 µM) | 16 (≈ 42.5 µM) | 4 (≈ 10.6 µM) | 8 (≈ 21.3 µM) | 16 (≈ 42.5 µM) | 8 (≈ 21.3 µM) | 8 (≈ 21.3 µM) | 16 (≈ 42.5 µM) | 8 (≈ 21.3 µM) | 4 (≈ 10.6 µM) | Activity (DNA [3]): Active; KSV (Albumin [4]): 5.84 ×10⁴ L/mol; Ratio (Albumin [5]): 0.959; Ratio (Albumin [6]): 0.835; Ratio (Albumin [7]): 0.887; Ratio (Albumin [8]): 0.918; Ratio (Albumin [9]): 1.324; Activity (DNA [10]): Dose-dependent effect; K (DNA [10]): 1.22 ×10⁴ L/mol; KSV (Albumin [11]): 7.59 ×10⁴ L/mol; Ratio (Albumin [12]): 1.151; Ratio (Albumin [13]): 0.819; KSV (Albumin [14]): 6.72 ×10⁴ L/mol; Ratio (Albumin [15]): 1.068
O=C(/C(=C/c1ccccc1)n1cncn1)c1ccc(N2CCOCC2)cc1N1CCOCC1 | 128 (≈ 287 µM) | 128 (≈ 287 µM) | 64 (≈ 144 µM) | 64 (≈ 144 µM) | 32 (≈ 71.8 µM) | 64 (≈ 144 µM) | 64 (≈ 144 µM) | 32 (≈ 71.8 µM) | 32 (≈ 71.8 µM) | 64 (≈ 144 µM) | 
O=C(/C(=C/c1ccccc1)n1cncn1)c1ccc(F)cc1F | 128 (≈ 411 µM) | 128 (≈ 411 µM) | 64 (≈ 206 µM) | 64 (≈ 206 µM) | 32 (≈ 103 µM) | 64 (≈ 206 µM) | 64 (≈ 206 µM) | 32 (≈ 103 µM) | 32 (≈ 103 µM) | 64 (≈ 206 µM) | 
O=C(/C(=C/c1ccc(F)cc1)n1cncn1)c1ccc(F)cc1F | 64 (≈ 194 µM) | 32 (≈ 97.2 µM) | 32 (≈ 97.2 µM) | 64 (≈ 194 µM) | 64 (≈ 194 µM) | 64 (≈ 194 µM) | 16 (≈ 48.6 µM) | 32 (≈ 97.2 µM) | 32 (≈ 97.2 µM) | 128 (≈ 389 µM) | 
O=C(/C(=C/c1ccccc1)n1cncn1)c1ccc(F)cc1N1CCOCC1 | 128 (≈ 338 µM) | 64 (≈ 169 µM) | 64 (≈ 169 µM) | 32 (≈ 84.6 µM) | 32 (≈ 84.6 µM) | 32 (≈ 84.6 µM) | 32 (≈ 84.6 µM) | 16 (≈ 42.3 µM) | 32 (≈ 84.6 µM) | 128 (≈ 338 µM) | 
OC(Cn1cncn1)(Cn1cncn1)c1ccc(F)cc1F [FLUCONAZOLE] | 1 (≈ 3.27 µM) |  |  | 4 (≈ 13.1 µM) |  |  |  |  |  |  | 
